Source: ChEMBL document CHEMBL1255513, “Synthesis and biological evaluation of indomethacin analogs possessing a N-difluoromethyl-1,2-dihydropyrid-2-one ring system: a search for novel cyclooxygenase and lipoxygenase inhibitors” (Bioorg Med Chem Lett, 2010)
Calls of active or inactive are those of the source. The calls are words filed in the database; no cut-off is given here.

Experiments:
[1] = target: T1, Prostaglandin G/H synthase 1 (Ovis aries, UniProt P05979); assay: Inhibition of ovine COX1 by enzyme immunoassay
T1 sequence (P05979 whole entry): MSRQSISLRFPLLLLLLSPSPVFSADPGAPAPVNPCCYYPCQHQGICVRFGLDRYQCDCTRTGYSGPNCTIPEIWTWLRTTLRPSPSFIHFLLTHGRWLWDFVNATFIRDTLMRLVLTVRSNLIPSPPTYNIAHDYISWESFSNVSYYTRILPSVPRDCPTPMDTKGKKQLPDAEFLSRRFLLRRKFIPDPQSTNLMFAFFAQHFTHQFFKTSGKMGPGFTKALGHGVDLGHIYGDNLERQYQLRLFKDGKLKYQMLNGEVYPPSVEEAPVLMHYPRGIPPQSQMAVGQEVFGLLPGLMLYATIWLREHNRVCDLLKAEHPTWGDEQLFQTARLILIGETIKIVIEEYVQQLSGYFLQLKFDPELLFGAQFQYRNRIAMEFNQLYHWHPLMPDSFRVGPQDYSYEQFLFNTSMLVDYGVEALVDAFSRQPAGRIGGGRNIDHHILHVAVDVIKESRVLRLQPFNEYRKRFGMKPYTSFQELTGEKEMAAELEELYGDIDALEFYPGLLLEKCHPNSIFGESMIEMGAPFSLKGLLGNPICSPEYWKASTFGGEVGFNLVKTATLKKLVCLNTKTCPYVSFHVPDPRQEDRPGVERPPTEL
Method in brief: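 COX inhibition was measured by enzyme immunoassay kit. IC50 is the mean of two determinations, with deviation from the mean below 10%.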

[2] = target: T2, Prostaglandin G/H synthase 2 (Homo sapiens, UniProt P35354); assay: Inhibition of human recombinant COX2 by enzyme immunoassay
T2 sequence (P35354 whole entry): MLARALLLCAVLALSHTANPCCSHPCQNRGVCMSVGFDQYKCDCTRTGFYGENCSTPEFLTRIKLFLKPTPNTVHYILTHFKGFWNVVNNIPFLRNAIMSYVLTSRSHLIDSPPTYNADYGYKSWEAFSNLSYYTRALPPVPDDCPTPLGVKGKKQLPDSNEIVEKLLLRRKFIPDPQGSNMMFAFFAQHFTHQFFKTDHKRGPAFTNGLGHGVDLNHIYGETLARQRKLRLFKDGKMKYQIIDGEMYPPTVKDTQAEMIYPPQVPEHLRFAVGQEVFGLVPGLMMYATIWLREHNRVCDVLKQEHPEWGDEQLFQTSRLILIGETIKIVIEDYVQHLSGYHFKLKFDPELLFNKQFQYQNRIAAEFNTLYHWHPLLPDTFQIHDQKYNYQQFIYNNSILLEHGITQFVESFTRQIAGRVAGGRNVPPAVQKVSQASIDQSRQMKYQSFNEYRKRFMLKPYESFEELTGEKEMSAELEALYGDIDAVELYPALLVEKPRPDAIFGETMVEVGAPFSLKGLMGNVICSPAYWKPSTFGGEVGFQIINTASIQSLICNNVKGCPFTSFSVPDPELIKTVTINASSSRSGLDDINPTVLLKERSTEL

[3] = Inhibition of potato 5-lipoxygenase by enzyme immunoassay; design: species or system Solanum tuberosum
[4] = system: Rattus norvegicus; assay: Antiinflammatory activity in rat assessed as inhibition of carrageenan-induced rat paw edema at 100 mg/kg, po after 3 hrs; format: functional
Method in brief: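 Carrageenan-induced rat paw edema; test compound given orally at 100 mg/kg. Result is % inhibition of inflammation at 3 h after dosing. Protocol was approved by the University of Alberta Health Sciences Animal Welfare Committee.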

[5] = system: Rattus norvegicus; assay: Antiinflammatory activity in rat assessed as inhibition of carrageenan-induced rat paw edema at 4.2 mg/kg, po after 3 hrs; format: functional
Method in brief: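 Carrageenan-induced foot paw edema in rats, with the agent given orally. Read-out is % inhibition of inflammation, measured 3 h after the oral dose. Animal work followed protocols approved by the University of Alberta Health Sciences Animal Welfare Committee.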

Structure (SMILES)	IC50 [1] [µM]	IC50 [2] [µM]	IC50 [3] [µM]	inhibition in vivo at 100 mg/kg [4] [%]	inhibition [4]	inhibition in vivo at 4.2 mg/kg [5] [%]
COc1ccc2c(c1)c(CC(=O)O)c(C)n2C(=O)c1ccn(C(F)F)c(=O)c1	> 100	> 100	> 100	25.5		
COc1ccc2c(c1)c(CC(=O)O)c(C)n2Cc1ccn(C(F)F)c(=O)c1	> 100	31	> 100		inactive	
COc1ccc2c(c1)c(CC(=O)O)c(C)n2C(=O)c1ccc(Cl)cc1 [INDOMETHACIN]						50
COc1ccc2c(c1)c(CC(=O)O)c(C)n2Cc1ccc(=O)n(C(F)F)c1	> 100	> 100	> 100	16		
CC(Cc1ccc(O)c(O)c1)C(C)Cc1ccc(O)c(O)c1 (centres undefined) [NORDIHYDROGUAIARETIC ACID]			13			
